High-throughput results (PubChem)
Only some compounds are listed: those with a hit (about 2.3% of all), similar ones and a draw of the others.
TRPC6 act – mouse TRPC6 channel activators, primary screen, cell-based, HEK293, membrane potential dye. Short transient receptor potential channel 6 (Mus musculus), Q61143. HEK293-TRPC6 membrane potential dye fluorescence; active compounds read high. B-score at 10 µM. 0.13% of 310,000 active. AID 2550, 2010;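 active = B-score of the integrated fluorescence ratio above library mean plus 3 SD, and starting fluorescence ratio within library mean plus 5 SD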;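 also: higher score means more depolarization so channel activation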
TRPC4 potent – positive allosteric modulators of TRPC4, primary screen, cell-based, mouse TRPC4beta, HEK293 mu-opioid, Fluo-4 calcium | 0.42% of 310,000 active | DAMGO EC20, Fluo-4 Ca2+ flux; active compounds read high | B-score at 10 µM | Short transient receptor potential channel 4 (Mus musculus), Q9QUQ5;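 active = B-score of calcium response area above 5 SD of library B-scores, with initial fluorescence ratio within 5 SD of library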;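 also: B-score of integrated fluorescence ratio over time as area under calcium response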
TRPC6 inh – mouse TRPC6 channel inhibitors, primary screen, cell-based, HEK293, membrane potential dye | Short transient receptor potential channel 6 (Mus musculus), Q61143 | ACh-evoked depolarization; active compounds read low | B-score at 10 µM | 1.1% of 310,000 active | AID 2553, 2010;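 active = B-score under library mean minus 3 SD, initial fluorescence not abnormally high, positive integrated signal ratio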;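 also: B-score derived from integrated fluorescence ratio over the kinetic read; more negative B-score means stronger inhibition of depolarization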
TRPC4 block – inhibitors of mouse TRPC4 channel, primary screen, Fluo4 calcium, HEK293 TRPC4beta/mu-opioid cells. 0.39% of 300,000 active. DAMGO-evoked Fluo4 calcium flux; active compounds read low. Short transient receptor potential channel 4 (Mus musculus), Q9QUQ5. B-score at 10 µM;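 active = B-score over 3 SD under the library average, no early fluorescence shift, positive overall ratio signal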
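Assay system: Stable TRPC4beta/mu-opioid receptor HEK293 cells | Reagent: DAMGO in two steps, submaximal then maximal | Compound dosing: Single concentration per test compound | Signal: Fluo4 Ca2+ flux fluorescence | Evaluation: Per-well B score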
TRPC4 act – activators of mouse TRPC4 channel, primary screen, Fluo4 calcium, HEK293 TRPC4beta/mu-opioid cells; Short transient receptor potential channel 4 (Mus musculus), Q9QUQ5; Fluo4 calcium fluorescence; active compounds read high; B-score at 10 µM; 0.49% of 310,000 active; AID 2237, 2010;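 active = B-score above 5 SD of library B-scores, and initial fluorescence ratio not above library mean plus 5 SD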;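 also: positive B-score marks a calcium rise read as TRPC4 activation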
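System: HEK293 cells stably co-expressing mouse TRPC4beta and mu-opioid receptor; Schedule: Fluo4 dye loading 45 min at room temperature, 110 s recording; Detection: Fluo4 fluorescence, kinetic; Evaluation: B-scored integrated calcium fluorescence ratio; Controls: buffer (low) and maximal DAMGO (high).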
The depositor's hits bear a star; i = inactive; . = no result shown.

SMILES	TRPC6 act	TRPC4 potent	TRPC6 inh	TRPC4 block	TRPC4 act
CCn1ccc(C(=O)Nc2ccsc2C(=O)OC)n1	i	i	i	i	i
Cc1ccc(CNC(=O)C2CCCN(Cc3cnn(-c4ccccc4)c3-n3cccc3)C2)cc1 (centres undefined)	i	i	i	i	95*
Cc1cc(C)n(S(=O)(=O)c2ccc(F)cc2)n1	i	i	i	i	i
O=C(CCN=C1NS(=O)(=O)c2ccccc21)OCc1cccc(Cl)c1	i	i	i	i	i
Cc1ccc(-n2nc3c(=O)n(CC(=O)NC4CCCCCC4)nc(C)c3c2C)cc1	i	i	i	i	i
NS(=O)(=O)c1ccc2nc(NC(=O)Nc3ccc(F)cc3)sc2c1	i	i	i	i	i
Cc1ccccc1Nc1cc(C)c2c(O)cccc2n1	i	i	i	i	72*
N=c1c2c(-c3ccccc3)c(-c3ccccc3)n(Cc3ccccc3)c2ncn1CCCn1ccnc1	i	i	-6.6*	i	i
O=C(NC(c1ccccc1)c1cc(Cl)c2cccnc2c1O)c1cccnc1 (centres undefined)	i	i	-5.8*	i	i
Cc1ccc(SC[C@H](Cc2ccccc2)N2CCN(CC(C)C)CCC2=O)cc1	i	i	i	.	47*
COc1ccc(S(=O)(=O)N2CCCCC2)cc1NC(=O)c1ccc([N+](=O)[O-])o1	i	i	i	i	i
Cc1cccc(C)c1OCC(O)CN (centres undefined)	i	i	i	i	163*
CCCCN(C(=O)c1cc2ccccc2o1)c1c(N)n(CCC)c(=O)[nH]c1=O	i	i	i	i	i
CN(C)CC/C=C1\c2ccccc2COc2ccccc21	i	i	i	i	i
CCOC(=O)c1c(C)n(C)c2ccc(OCC(O)CNCCc3ccccc3)cc12 (centres undefined)	i	21*	i	i	i
COc1ccc(OC)c(N(C)S(=O)(=O)c2ccc3c(c2)N(C(C)=O)CCO3)c1	i	i	i	i	i
c1ccc(-c2nc(NCc3cccnc3)c3ccccc3n2)cc1	i	i	i	-6*	i
Cc1cc(NC(=O)c2cccs2)n(-c2nc3ccccc3[nH]2)n1	i	i	i	i	i
Cc1cccc(C(=O)NNC(=S)NC(=O)c2ccccc2)c1	i	i	i	i	173*
O=c1c2c3c(sc2nc(NCCO)n1-c1ccccc1)CCCC3	i	i	i	i	i
O=c1[nH]c(SCc2ccccc2Cl)nc2c1CCC2	i	i	i	i	i
Cc1cc(C)c(C)c(S(=O)(=O)N2CCC(C(=O)N3CCCCCCC3)CC2)c1C	i	i	i	i	i
C=CCn1c(SCc2ccccc2F)nc2cc(C(=O)O)ccc2c1=O	i	i	i	i	i
CC(C)c1ccc(C2=NN(c3ccccc3)C(=O)CC2)cc1	i	11*	i	i	i
Cc1c(C(=O)N2CCc3ccccc3C2)oc2ccccc12	i	i	i	i	i
SMILES	TRPC6 act	TRPC4 potent	TRPC6 inh	TRPC4 block	TRPC4 act
O=C1NC2(CCCC2)C(=O)N1CC(=O)N(Cc1ccccc1)c1ccccc1	i	i	i	i	i
CCN1CCN(C(=S)Nc2ccsc2C(=O)OC)CC1	i	i	i	i	57*
CCOc1ccccc1N1CCN(C(=O)c2cc3cc(OC)ccc3[nH]2)CC1	i	i	i	i	i
CC(=O)N1CCN(c2ccccc2NC(=O)c2cccs2)CC1	i	i	i	-6*	i
c1csc(-c2nc(NCC3CCCO3)c3ccccc3n2)c1 (centres undefined)	i	i	i	-8*	i
O=C(CSc1cccc(C(F)(F)F)c1)Nc1cc(S(=O)(=O)N2CCCC2)ccc1Cl	i	10*	i	i	i
COc1ccc(CC(=O)NC2CCCCCC2)c(OC)c1	i	i	i	i	i
O=C(NC1CCCN(Cc2ccc(Cl)cc2)C1)c1ccnc(Cl)c1 (centres undefined)	i	i	i	i	i
NNc1nc(-c2ccccc2Cl)nc2sc3c(c12)CCCC3	i	12*	i	i	i
CC(=O)OCCCN1C(=O)c2cccc3cc(Br)cc(c23)C1=O	i	i	i	-6*	i
Cc1cccc(CC2CC(=O)N(c3ccc(C)cc3Br)C2=O)c1 (centres undefined)	i	i	i	i	i
Clc1ccccc1C1CC(c2ccccc2)=Nc2ccccc2N1 (centres undefined)	i	10*	i	i	i
C#CCNC(=O)C1=C[C@H](c2csc3ccccc23)C[C@H](OCc2ccc(CO)cc2)O1	i	i	i	i	52*
COc1ccccc1CN=C1Nc2ccccc2CS1	i	i	i	i	71*
Cc1ccc2nc(Nc3ccc(C)c(C)c3)c3nncn3c2c1	i	i	i	i	i
O=C(c1cccc([N+](=O)[O-])c1)N1CCCC(C(=O)N2CCCCCC2)C1 (centres undefined)	i	29*	i	i	i
CCCCC(=O)NC(=S)NNC(=O)c1ccc(Cl)cc1Cl	i	i	i	i	165*
O=C(CN1CCCN(S(=O)(=O)c2ccc(F)cc2)CC1)Nc1ccccc1Br	i	i	i	-6*	i
COc1ccc(OC)c(C(c2c(O)nc(SC)[nH]c2=O)c2c(O)nc(SC)[nH]c2=O)c1	i	i	i	i	i
c1ccc(Nc2nc(NCc3ccco3)c3ccccc3n2)cc1	i	i	i	i	i
CN(C)CCCN(C(=O)c1ccc(C(=O)c2ccccc2)cc1)c1nc2ccc(F)cc2s1	i	i	i	i	121*
Cc1sc2ncnc(N(C)CCc3ccccn3)c2c1C	i	i	i	i	80*
